Hits are enriched below; roughly 2.1% of the tested compounds scored in any of these assays.
MEKK2mut PB1 HTS – MEK5 binding signal on mutant MEKK2 PB1, primary screen, biochemical, multiplex bead flow cytometry, Alexa488-MEK5; hit rate 0.35% among 290,000; AID 1530, 2009; Alexa488-MEK5 binding to MEKK2 mutant; percent response, % at 10 µM; in the data active = percent response above about 24%, passing the limit was not always enough
STK33 inh – inhibitors of purified STK33 kinase, primary screen, biochemical, ADP-Glo luminescence, homogeneous, cell-free | MBP phosphorylation | AID 2661, 2010 | inhibition, % at 10 µM | Serine/threonine-protein kinase 33 (Homo sapiens), Q9BYT3 | hit rate 0.073% among 320,000;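 active = inhibition at or above 25%, using the most active replicate where run in duplicate; inactive = inhibition below 25%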
GSK3 alpha inh – blockers of GSK3A enzyme activity – biochemical, luminescence, cell-free homogeneous, HTS, primary screen; Glycogen synthase kinase-3 alpha (Homo sapiens), P49840; GSK-3 alpha kinase, ADP-Glo luminescence, 60 min; inhibition, % at 10 µM; hit rate 0.1% among 320,000;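 active = more than half of replicates show inhibition above 20%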;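 also: GST-tagged GSK-3 alpha with peptide substrate and 25 µM ATP; 0% = DMSO neutral wells and 100% = GW8510 positive control wells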
MEKK2 WT-MEK5 – modulators of MEK5 binding to wildtype MEKK2, primary screen, biochemical, multiplex bead flow cytometry, Alexa488-MEK5; Mitogen-activated protein kinase kinase kinase 2 (Homo sapiens), Q9Y2U5; Alexa488-MEK5 binding to MEKK2 WT; actives lie on both sides; binding response (% of control), % at 10 µM; hit rate 1.1% among 290,000; AID 1531, 2009; in the data active = binding response below about 67% or above about 130%
MEKK3 PB1 HTS – modulators of MEKK3-MEK5 PB1 binding, primary screen, biochemical, wildtype MEKK3, multiplex bead flow cytometry, Alexa488-MEK5; bead-based flow cytometry, Alexa488-MEK5 binding to MEKK3; actives lie on both sides; 0 = blocked by unlabeled MEK5, 100 = vehicle; binding response (% of control), % at 10 µM; hit rate 1.4% among 290,000;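 active = binding response more than 3 SD above or below the average of its plate-row segment, actives on both sides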;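 also: Alexa488 bead fluorescence after subtracting the streptavidin-only scavenger bead signal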
Target sequence (Q99759 whole entry, looked up): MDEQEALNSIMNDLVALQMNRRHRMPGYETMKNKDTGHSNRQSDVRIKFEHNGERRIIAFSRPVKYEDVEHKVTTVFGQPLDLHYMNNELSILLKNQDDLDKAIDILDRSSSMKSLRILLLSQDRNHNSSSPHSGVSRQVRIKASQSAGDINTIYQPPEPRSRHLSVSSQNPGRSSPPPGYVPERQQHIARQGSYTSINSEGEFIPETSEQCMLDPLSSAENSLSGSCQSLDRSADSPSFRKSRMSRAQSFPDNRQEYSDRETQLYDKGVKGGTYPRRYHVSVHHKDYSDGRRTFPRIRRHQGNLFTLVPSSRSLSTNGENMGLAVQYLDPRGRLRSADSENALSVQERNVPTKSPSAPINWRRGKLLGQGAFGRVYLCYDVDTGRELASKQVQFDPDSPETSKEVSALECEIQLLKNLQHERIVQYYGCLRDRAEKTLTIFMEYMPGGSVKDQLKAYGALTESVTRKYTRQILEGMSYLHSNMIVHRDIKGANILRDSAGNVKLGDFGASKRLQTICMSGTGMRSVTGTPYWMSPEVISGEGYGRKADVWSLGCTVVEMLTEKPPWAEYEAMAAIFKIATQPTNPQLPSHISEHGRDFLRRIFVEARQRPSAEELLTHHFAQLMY
GSK3beta inhib – human GSK3beta kinase inhibitors, primary screen, biochemical, cell-free homogeneous, HTS | hit rate 0.038% among 300,000 | GST-GSK3beta kinase, ADP-Glo luminescence, 60 min; active compounds read low | AID 2097, 2009 | activity score (negative = inhibition), % at 10 µM | Glycogen synthase kinase-3 beta (Homo sapiens), P49841;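 active = more than half of replicate wells score below -50%, meaning over 50% inhibition versus plate controls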;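 also: 0% = median DMSO wells and -100% = median GW8510 positive control wells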
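Test system: GST-tagged human GSK3beta kinase, cell-free; evaluation: activity score scaled between in-plate DMSO and GW8510 controls; measured by: ADP-Glo luminescence; incubation: 60 min reaction, RT; benchmarks: DMSO and 20 µM GW8510; reagent: peptide substrate plus 25 µM ATP (final); medium: Tris/MgCl2 kinase buffer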
MEKK2wt confirm – modulators of MEK5 binding to wildtype MEKK2, confirmation, biochemical, single concentration, multiplex bead flow cytometry; shares compounds with MEKK3 PB1 HTS; AID 1892, 2009; Alexa488-MEK5 binding to MEKK2 WT; actives lie on both sides; hit rate 2.4% among 5,900; binding response (% of control), % at 10 µM; in the data active = binding response below about 16% or above about 210%; inactive = in between
MEKK2mut confirm – mutant MEKK2 PB1-MEK5 binding signal retest – biochemical, single concentration, multiplex bead flow cytometry, confirmation; percent response, % at 10 µM; hit rate 2% among 5,900; Alexa488-MEK5 binding to MEKK2 mutant; AID 1893, 2009; shares compounds with MEKK3 PB1 HTS; in the data active = percent response mostly above about 71%, no sharp cut-off; inactive = mostly below about 38%;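 also: higher means compound restores mutant binding toward wildtype level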
MEKK3-MEK5 inh – MEKK3 wild-type PB1 binding to MEK5, inhibitors, confirmation, biochemical, bead multiplex flow cytometry, single concentration, wildtype; AID 1894, 2009; hit rate 1.8% among 5,900; binding response (% of control), % at 10 µM; Alexa488-MEK5 binding to MEKK3; active compounds read low; shares compounds with MEKK3 PB1 HTS;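 active = binding response below 72% of control, or above a set upper limit, though filed actives all read lower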;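 also: 100% = DMSO only wells and 0% = binding blocked by excess unlabeled MEK5; lower values mean stronger disruption of MEK5 binding to MEKK3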
* = called active by the depositor; . = not tested or not shown; [ ] = remark or other dose.

SMILES	MEKK2mut PB1 HTS	STK33 inh	GSK3 alpha inh	MEKK2 WT-MEK5	MEKK3 PB1 HTS	GSK3beta inhib	MEKK2wt confirm	MEKK2mut confirm	MEKK3-MEK5 inh
COc1ccc(/C=N/Nc2c(Cl)cc(Cl)cc2Cl)cc1CN1CCOCC1	-1	0	3	100	96	2	.	.	.
COc1cc(C2CC(=O)N(CC(=O)NCC3CCCO3)c3ccccc3S2)cc(OC)c1OC (stereo not given)	-6	0	6	92	93	4	.	.	.
C[C@H](NC(=O)c1nc[nH]c1C(=O)NC1CCN(C(=O)OC(C)(C)C)CC1)C(=O)OC(C)(C)C	-44	1	38	-5.0*[inhibitor]	1.0*[inhibitor]	-2	101	-2	99
CC(=O)c1c(C)[nH]c(C(=O)OCC(=O)N2CCc3ccccc32)c1C	-41	0	2	1.0*[inhibitor]	2.0*[inhibitor]	-2	106	2	101
O=C(CCCOc1ccc(Br)cc1)Nc1nnc(C2CC2)s1	.	1	1	.	.	.	.	.	.
Cc1ccccc1NC(=S)NCc1ccc2c(c1)cc(C)n2C	-2	-5	-2	61*[inhibitor]	74*[inhibitor]	-6	109	7	105
C=CCSC1=C(C#N)C(c2ccccc2Cl)C(C(=O)c2cccs2)C(O)(C(F)(F)F)N1 (stereo not given)	-2	-2	-1	97	106	4	.	.	.
O=C(NCCc1ccccc1)c1cccc([N+](=O)[O-])c1	0	-1	-4	107	130*	-10	101	4	102
CCS(=O)(=O)N1CCN(c2ccc(S(=O)(=O)N3CCOCC3)cc2)CC1	-15	-1	3	50	48*[inhibitor]	-2	101	0	103
COc1ccc(N=Cc2c(O)[nH]c3ccccc23)cc1	2	4	3	106	105	-1	.	.	.
COC(=O)C1=C(C)N(CC2CC2)C(=NCc2cccc(Cl)c2)N[C@H]1c1ccccc1	26*	1	0	125	103	-3	132	14	107
S=c1[nH]nc(-c2ccc(Cl)cc2Cl)n1-c1ccc2c(c1)OCCO2	2	-2	1	99	97	4	.	.	.
CC(C)N(CCNCC(O)COc1ccc(C(C)(C)c2ccccc2)cc1)C(C)C (stereo not given)	29	-1	2	172*	109	-8	146	33	105
COc1cccc(C2=CC(c3cccc(OC)c3OC)n3nnnc3N2)c1 (stereo not given)	-12	0	-1	87	80*[inhibitor]	-1	96	0	104
CCOC(=O)C(=O)c1cn(C2OCC(OC(C)=O)C(OC(C)=O)C2OC(C)=O)c2ccccc12 (stereo not given)	2	0	-1	103	104	5	.	.	.
